ChEMBL document CHEMBL3098056, “Small molecule inhibitors of anthrax lethal factor toxin” (Bioorg Med Chem, 2014)

How the values were obtained:
[1] = biological target: Matrix metalloproteinase-9 (Homo sapiens, UniProt P14780); assay: Inhibition of human MMP-9 after 60 mins by FRET assay
In short: (§1)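 MMP-1 (38 nM) or MMP-9 (13 nM) with 50 fluorogenic substrate in 50 mM MOPS pH 6.0 and 0.05% NP-40, 37 °C for 60 min (linear range 90 min). Stopped with acetic acid (0.5% final); emission at 440 nm, excitation at 340 nm.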

Lethal factor [2] = biological target: T1, Lethal factor (Bacillus anthracis, UniProt P15917); assay: Non-competitive inhibition of Bacillus anthracis lethal factor using 25 uM MCA-KKVYPYPME[dnp]K amide as substrate after 30 mins by Eadie-Hofstee plot analysis
T1 sequence (P15917 whole entry): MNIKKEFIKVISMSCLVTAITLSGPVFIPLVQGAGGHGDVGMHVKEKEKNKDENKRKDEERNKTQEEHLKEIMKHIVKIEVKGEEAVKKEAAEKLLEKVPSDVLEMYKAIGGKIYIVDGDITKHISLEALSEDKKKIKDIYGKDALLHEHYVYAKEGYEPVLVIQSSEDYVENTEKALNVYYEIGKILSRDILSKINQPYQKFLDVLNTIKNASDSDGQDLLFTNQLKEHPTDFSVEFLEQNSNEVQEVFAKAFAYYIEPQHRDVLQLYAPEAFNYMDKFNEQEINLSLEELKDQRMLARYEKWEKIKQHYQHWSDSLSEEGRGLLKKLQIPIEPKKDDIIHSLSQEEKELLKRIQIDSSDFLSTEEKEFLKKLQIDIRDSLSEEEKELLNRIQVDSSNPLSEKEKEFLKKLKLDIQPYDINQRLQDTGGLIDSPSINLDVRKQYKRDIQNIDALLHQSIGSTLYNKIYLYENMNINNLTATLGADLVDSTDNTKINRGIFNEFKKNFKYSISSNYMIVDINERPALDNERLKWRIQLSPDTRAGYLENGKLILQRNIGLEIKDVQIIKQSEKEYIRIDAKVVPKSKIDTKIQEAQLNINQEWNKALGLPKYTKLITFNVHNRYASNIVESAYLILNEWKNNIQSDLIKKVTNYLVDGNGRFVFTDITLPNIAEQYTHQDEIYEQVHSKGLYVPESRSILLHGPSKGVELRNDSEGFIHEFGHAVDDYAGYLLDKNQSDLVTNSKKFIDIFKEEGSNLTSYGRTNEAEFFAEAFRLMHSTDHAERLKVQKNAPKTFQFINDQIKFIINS

Lethal factor [3] = biological target: T1, Lethal factor; assay: Non-competitive inhibition of Bacillus anthracis lethal factor using 12.5 uM MCA-KKVYPYPME[dnp]K amide as substrate after 30 mins by Eadie-Hofstee plot analysis
Interstitial collagenase = biological target: T2, Interstitial collagenase (Homo sapiens, UniProt P03956); assay: Inhibition of human MMP-1 after 60 mins by FRET assay; in short: as §1
T2 sequence (P03956 whole entry): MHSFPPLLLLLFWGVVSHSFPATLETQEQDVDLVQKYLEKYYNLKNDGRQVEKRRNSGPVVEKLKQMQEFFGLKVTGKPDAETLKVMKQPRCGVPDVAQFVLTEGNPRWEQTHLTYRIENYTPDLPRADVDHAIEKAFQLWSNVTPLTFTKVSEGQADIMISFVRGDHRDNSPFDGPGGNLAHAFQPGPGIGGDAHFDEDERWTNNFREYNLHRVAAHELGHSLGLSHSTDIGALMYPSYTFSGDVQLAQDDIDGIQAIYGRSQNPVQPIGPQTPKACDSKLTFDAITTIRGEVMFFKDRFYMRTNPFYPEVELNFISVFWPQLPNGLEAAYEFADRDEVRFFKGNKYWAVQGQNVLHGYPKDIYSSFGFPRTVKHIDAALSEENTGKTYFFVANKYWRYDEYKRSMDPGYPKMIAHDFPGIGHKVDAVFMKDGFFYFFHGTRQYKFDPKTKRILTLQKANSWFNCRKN

Lethal factor [4] = biological target: T1, Lethal factor; assay: Non-competitive inhibition of Bacillus anthracis lethal factor using 50 uM MCA-KKVYPYPME[dnp]K amide as substrate after 30 mins by Eadie-Hofstee plot analysis
Lethal factor [5] = biological target: T1, Lethal factor; assay: Non-competitive inhibition of Bacillus anthracis lethal factor using 6.25 uM MCA-KKVYPYPME[dnp]K amide as substrate after 30 mins by Eadie-Hofstee plot analysis
Lethal factor [6] = biological target: T1, Lethal factor; assay: Non-competitive inhibition of Bacillus anthracis lethal factor using 3.12 uM MCA-KKVYPYPME[dnp]K amide as substrate after 30 mins by Eadie-Hofstee plot analysis
Lethal factor [7] = biological target: T1, Lethal factor; assay: Non-competitive inhibition of Bacillus anthracis lethal factor using 100 uM MCA-KKVYPYPME[dnp]K amide as substrate after 30 mins by Eadie-Hofstee plot analysis
Lethal factor [8] = biological target: T1, Lethal factor; assay: Inhibition of Bacillus anthracis lethal factor assessed as MCA-KKVYPYPME[dnp]K amide cleavage after 30 mins by fluorescence plate reader analysis
[9] = biological target: Botulinum neurotoxin type A (Clostridium botulinum, UniProt P0DPI0); assay: Inhibition of Clostridium bolulinum BoNT/A assessed as cleavage of MOCAc-Lys-Lys-Val-Tyr-Pro-Tyr-Pro-Met-Glu-Lys(Dnp)-NH2 after 40 mins by FRET assay
Chain of Botulinum neurotoxin type A (P0DPI0 2-448 limits assumed): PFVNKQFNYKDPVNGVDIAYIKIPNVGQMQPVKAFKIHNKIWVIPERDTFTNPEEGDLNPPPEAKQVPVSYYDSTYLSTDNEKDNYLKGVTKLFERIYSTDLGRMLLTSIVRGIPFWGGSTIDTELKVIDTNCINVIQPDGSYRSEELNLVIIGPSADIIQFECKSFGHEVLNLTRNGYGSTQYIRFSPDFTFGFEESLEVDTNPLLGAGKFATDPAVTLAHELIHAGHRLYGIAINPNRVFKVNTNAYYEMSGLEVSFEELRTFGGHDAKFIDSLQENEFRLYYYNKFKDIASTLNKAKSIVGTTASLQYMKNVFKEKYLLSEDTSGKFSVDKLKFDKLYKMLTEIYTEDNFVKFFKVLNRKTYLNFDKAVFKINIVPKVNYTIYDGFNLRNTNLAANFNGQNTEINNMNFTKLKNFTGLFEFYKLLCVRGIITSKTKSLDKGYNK
In short: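 BoNT/A light chain (2 nM) in a 96-well FRET format. Reactions were stopped with acetic acid to 0.5% and cleaved-substrate fluorescence read at 485 nm with excitation at 398 nm. The same format served for IC50 and mechanism kinetics.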

Lethal factor [10] = biological target: T1, Lethal factor; assay: Non-competitive inhibition of Bacillus anthracis lethal factor assessed as MCA-KKVYPYPME[dnp]K amide cleavage after 30 mins by Eadie-Hofstee plot analysis
Lethal factor [11] = biological target: T1, Lethal factor
Lethal factor [12] = biological target: T1, Lethal factor; assay: Inhibition of Bacillus anthracis lethal factor by fluorescence assay
In short: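 FRET-based assay: LF cleaves a SNAP-derived fluorogenic peptide, and cleavage is read as a change in fluorescence.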

Chain of Matrix metalloproteinase-9 (P14780 whole entry): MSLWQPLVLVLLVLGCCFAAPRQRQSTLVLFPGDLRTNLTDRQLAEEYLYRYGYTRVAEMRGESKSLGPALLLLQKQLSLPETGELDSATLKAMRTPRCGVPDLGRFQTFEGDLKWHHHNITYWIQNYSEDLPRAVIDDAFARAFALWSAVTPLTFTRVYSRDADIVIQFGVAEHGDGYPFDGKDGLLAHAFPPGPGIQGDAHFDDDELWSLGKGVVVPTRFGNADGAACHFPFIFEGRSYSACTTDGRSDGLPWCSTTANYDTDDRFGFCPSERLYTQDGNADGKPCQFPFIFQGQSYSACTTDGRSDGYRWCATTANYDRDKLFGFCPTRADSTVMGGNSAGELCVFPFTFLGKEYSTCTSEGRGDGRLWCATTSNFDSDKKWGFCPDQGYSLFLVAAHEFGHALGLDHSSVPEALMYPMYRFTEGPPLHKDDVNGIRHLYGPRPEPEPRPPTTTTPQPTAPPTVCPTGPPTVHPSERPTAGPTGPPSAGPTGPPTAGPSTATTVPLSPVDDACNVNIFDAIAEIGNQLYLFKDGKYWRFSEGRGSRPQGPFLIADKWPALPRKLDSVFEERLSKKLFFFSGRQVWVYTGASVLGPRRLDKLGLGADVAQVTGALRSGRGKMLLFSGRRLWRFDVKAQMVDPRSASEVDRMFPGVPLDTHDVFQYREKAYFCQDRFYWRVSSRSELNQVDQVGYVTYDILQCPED

With COc1ccccc1CCC(=O)Nc1ccc2nc(C)cc(N)c2c1 the IC50 [1] was greater than 100000 nM, the IC50 (Lethal factor [2]) was 952 nM and the IC50 (Lethal factor [3]) was 841 nM. For the same compound, the IC50 (Interstitial collagenase) was greater than 100000 nM, the IC50 (Lethal factor [4]) was 1100 nM and the IC50 (Lethal factor [5]) was 729 nM. It also gave a Ki (Lethal factor [6]) of 478 nM, an IC50 (Lethal factor [7]) of 1220 nM and an IC50 (Lethal factor [8]) of 3000 nM. It also gave an IC50 [9] greater than 100000 nM and a Ki (Lethal factor [10]) of 2880 nM.

Compound Cc1cc(N)c2cc(NC(=O)c3ccc(-c4ccc5ncccc5c4)cc3)ccc2n1 has an IC50 [1] of 1700 nM, an IC50 (Lethal factor [2]) of 1220 nM and an IC50 (Lethal factor [3]) of 1250 nM. For the same compound, the IC50 (Interstitial collagenase) was greater than 100000 nM, the IC50 (Lethal factor [4]) was 1160 nM and the IC50 (Lethal factor [5]) was 1260 nM. It also gave a Ki (Lethal factor [6]) of 1260 nM, an IC50 (Lethal factor [7]) of 1100 nM and an IC50 (Lethal factor [8]) of 1600 nM. It also gave an IC50 [9] of 38000 nM and a Ki (Lethal factor [10]) of 1140 nM.

Cc1cc(S(=O)(=O)N[C@@H](C(=O)NO)C2CCOCC2)ccc1F was tested, and the Ki (Lethal factor [11]) was 24 nM.

For O=c1oc2c(O)c(O)ccc2c2c1CCC2, the Ki (Lethal factor [12]) was 570 nM.
